Compounds with a hit are over-represented: about 2.4% of the library has one in this group of screens.
rRNA inh HTS – reduced GFP signal of wild-type E. coli, primary screen, bacterial rRNA inhibitor project, GFP/RFP fluorescence, OD600, single point. E. coli WT GFP vs humanized-ribosome RFP mutants, 24 h; active compounds read low; DMSO median 0, no signal -100. GFP signal change (wild-type ribosome), % (no concentration beside the values). 350,000 tested, 1.6% active. AID 720706, 2013;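 active = significant combined selectivity score with lowered wild-type GFP, culture density cut under 30%, mutant RFP and density less affected; inactive = any of these conditions unmet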
EWS-Fli inh – EWS/Fli-driven NR0B1 reporter inhibitors, primary screen, A673 cells, NR0B1 luciferase, luminescence, MLPCN library; viability-normalised; inhibition, % at 12.6 µM; 350,000 tested, 0.67% active; AID 651661, 2012;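 active = mean inhibition of at least 50% after viability correction, with every replicate also passing that limit; inconclusive = mean reaches 50% but only one of two replicates passes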;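 also: firefly luciferase signal divided by Alamar Blue viability fluorescence both relative to DMSO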
LGR2 inh – inhibitors of bursicon-induced LGR2 CRE-luciferase signal, primary screen, cell-based, HEK293, CRE-luciferase reporter, bursicon stimulation; bursicon-stimulated, 4 h; inhibition, % at 9.99 µM; 380,000 tested, 0.35% active; Drosophila bursicon receptor LGR2 (rickets);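 active = drop in luminescence signal, shown as inhibition above about 50% in the replicate tests, limit read from the data, passing the limit was not always enough; inconclusive = probably only some replicates passing the limit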;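 also: agonist challenge used bursicon conditioned medium at about half maximal strength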
E-sel inducer – E-selectin induction in HUVECs, primary screen, imaging, HUVEC, immunofluorescence imaging, single point; activation, % at 7.58 µM; normalized: neutral wells 0, TNF-alpha wells 100; 260,000 tested, 0.37% active;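 active = mean E-selectin-positive cell signal at least 10% of the positive control, reached in at least 60% of replicates, without over 20% cell loss; inconclusive = no rule given, readout overlaps actives, possibly toxicity-flagged; inactive = the rest, including those meeting only one limit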
Target sequence (P16581 whole entry, looked up): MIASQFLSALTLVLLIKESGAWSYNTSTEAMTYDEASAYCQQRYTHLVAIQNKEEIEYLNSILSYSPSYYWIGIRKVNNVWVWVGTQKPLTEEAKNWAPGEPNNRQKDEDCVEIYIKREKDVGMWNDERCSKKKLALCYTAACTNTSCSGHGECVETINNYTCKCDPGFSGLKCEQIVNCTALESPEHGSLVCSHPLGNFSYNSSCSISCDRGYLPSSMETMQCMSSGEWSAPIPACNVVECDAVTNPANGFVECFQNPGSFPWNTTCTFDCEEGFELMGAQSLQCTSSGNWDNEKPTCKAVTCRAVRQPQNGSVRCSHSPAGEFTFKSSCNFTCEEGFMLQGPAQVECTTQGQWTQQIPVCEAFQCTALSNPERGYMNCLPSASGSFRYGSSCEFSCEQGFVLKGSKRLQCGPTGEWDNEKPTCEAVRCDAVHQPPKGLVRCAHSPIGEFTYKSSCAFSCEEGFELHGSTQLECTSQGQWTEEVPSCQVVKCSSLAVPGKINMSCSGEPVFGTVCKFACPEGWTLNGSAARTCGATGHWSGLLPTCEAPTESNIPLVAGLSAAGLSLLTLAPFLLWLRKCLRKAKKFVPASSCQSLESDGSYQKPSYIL
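material = human umbilical vein endothelial cells (HUVEC), E-selectin induction | quantity = 3,000 cells/well | medium = EGM-2 growth medium on 0.1% gelatin-coated wells | technique = immunofluorescence imaging | read-out basis = % PE-positive cells | control set = TNF-alpha positive control, DMSO neutral control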
AID977621 – growth inhibition of wild-type GFP E. coli, dose response, H69 mutant RFP, cherry-pick; shares compounds with rRNA inh HTS; E. coli wild-type GFP strain growth, fluorescence, 24 h; activity change, negative = inhibition at 50 µM; 1,900 tested, under 10 active;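 active = Wild-type ribosome reporter drop at least double the humanized mutant ribosome reporter drop, growth loss under a set limit; inconclusive = no clear call, values can overlap the other calls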;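 also: wild-type GFP and H69 mutant RFP strains grown together 50/50 in each well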
AID977628 – E. coli growth inhibition, wild-type GFP versus h24 humanized RFP strain, dose response, h24 mutant RFP vs wild-type GFP, cherry-pick; shares compounds with rRNA inh HTS; E. coli WT GFP strain growth, fluorescence, 24 h; activity change, negative = inhibition at 50 µM; 1,900 tested, under 10 active; AID 977628, 2014;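 active = compound lowering the normal-ribosome reporter at least twice as much as the humanized-ribosome reporter, growth loss under a set limit; inconclusive = no clear call, values can overlap the other calls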;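 also: wild-type GFP and h24 humanized RFP strains co-cultured 1 to 1 per well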
Large screens that a line does not name were inactive (follow-up assays come after a bar, where shown); ! = not active in a repeat.

CCC(=O)N1[C@H](CO)[C@@H]2c3ccccc3N(C(=O)Nc3ccc(Cl)cc3)C[C@@H]21	rRNA inh HTS -22.4 | AID977621 inactive
Cc1ccccc1NC(=O)c1ccccc1N(C)S(=O)(=O)c1ccccc1	rRNA inh HTS -19 (no result: E-sel inducer) | AID977621 inactive | AID977628 inconclusive
O=C(CCCn1c(=S)[nH]c2ccsc2c1=O)Nc1ccc2c(c1)OCCO2	rRNA inh HTS -20.7 | AID977621 inactive
C[C@@H](NC(=O)C[C@@H]1CC[C@@H]2[C@H](COC[C@H](O)CN2C(=O)Nc2cccc(F)c2)O1)c1ccccc1	rRNA inh HTS -21 | AID977628 inconclusive
O=C(O)c1ccccc1Nc1cc(Cl)c2nonc2c1[N+](=O)[O-]	rRNA inh HTS -20.3 | AID977621 inconclusive
O=C(CCNC(=O)c1ccco1)Nc1cccc(Br)c1	rRNA inh HTS -19.6 | AID977621 inactive | AID977628 inconclusive
Cc1ccc(-c2nn(-c3ccccn3)c(=O)c3ccccc23)cc1	none
CCCNC(=O)N1CC2(CN(Cc3cccc(OC)c3)C2)c2c(n(C)c3cc(OC)ccc23)[C@H]1CO	none
CN1C(=O)c2cc(NC(=O)c3cccc(F)c3)ccc2OC[C@H]2O[C@@H](CC(=O)NCC3CCCCC3)CC[C@@H]21	rRNA inh HTS -25.1! | AID977621 inactive | AID977628 inactive
C[C@@H]1CCCCO[C@@H](CN(C)C)[C@H](C)CN([C@H](C)CO)C(=O)c2cc(NC(=O)Nc3cccc4ccccc34)ccc2O1	none | AID977621 inactive | AID977628 inconclusive
Cc1cccc(OCCNc2ncccc2[N+](=O)[O-])c1	rRNA inh HTS -17.2 | AID977621 inconclusive
C/C=C/c1ccc2c(c1)O[C@@H](CN(C)C(=O)C1CCC1)[C@H](C)CN([C@H](C)CO)S2(=O)=O	none
COC(=O)CCN(Cc1ccccc1)S(=O)(=O)c1ccccc1Br	none
Cc1ccc(C2(c3noc(CN(C)Cc4cccnc4)n3)CCCC2)cc1	rRNA inh HTS -31 (no result: E-sel inducer) | AID977628 inconclusive
CCOC(=O)c1cnc2ccc(OCC)cc2c1NCCCN1CCOCC1	rRNA inh HTS -21.5 (no result: E-sel inducer) | AID977621 inactive | AID977628 inconclusive
Cc1noc(C)c1NC(=O)N1C[C@H](O)COC[C@@H]2O[C@@H](CC(=O)N[C@H]3CCN(Cc4ccccc4)C3)CC[C@H]21	none (no result: EWS-Fli inh, LGR2 inh, E-sel inducer)
O=C(Nc1ccc(Cl)cn1)c1cc2c(s1)-c1ccccc1OC2	rRNA inh HTS -22.4 | AID977621 inactive | AID977628 inconclusive
NC(=O)c1cccnc1Oc1ccc(Cl)cc1Cl	rRNA inh HTS -30.7 | AID977621 inactive | AID977628 inactive
Cc1ccc(CC(=O)O/N=C(\N)c2ccccn2)cc1	none (no result: E-sel inducer)
COc1cccc(NC(=O)COC(=O)Cc2ccc(Br)cc2)c1	rRNA inh HTS -15.4 | AID977621 inconclusive | AID977628 inactive
CCC(=O)Nc1ccc2c(c1)C(=O)N(C)[C@@H]1CC[C@@H](CC(=O)NCCOC)O[C@H]1CO2	none
Cc1ccc(OCCOCCn2cnc3ccccc3c2=O)c([N+](=O)[O-])c1	none
Cc1ccc(S(=O)(=O)N(C)C[C@H]2Oc3c(NC(=O)Nc4ccc5c(c4)OCO5)cccc3C(=O)N([C@@H](C)CO)C[C@@H]2C)cc1	none
C[C@H](CO)N1C[C@H](C)[C@H](CN(C)C)OCCCC[C@H](C)Oc2ccc(NC(=O)Nc3cccc4ccccc34)cc2C1=O	none | AID977621 inactive | AID977628 inconclusive
CO[C@H]1CN(C)C(=O)c2cc(NC(=O)c3ccccc3)ccc2OC[C@@H](C)N(CC2CC2)C[C@@H]1C	none
C=CCSc1cc(C)nc2c(-c3ccccc3)c(C)nn12	rRNA inh HTS -38 | AID977621 inactive | AID977628 inactive
CCCC(=O)Nc1ccc2c(c1)C(=O)N(C)C[C@@H](OC)[C@@H](C)CN(Cc1ccncc1)[C@@H](C)CO2	none
COc1ccc(/C=N/NC(=S)N[C@H]2CC3CCC2C3)cc1 (stereo not given in full)	none
O=C(CN1CCN(S(=O)(=O)c2ccc(Cl)cc2)CC1)Nc1ccc2c(c1)CCC2	rRNA inh HTS -21.1 (no result: E-sel inducer) | AID977621 inactive | AID977628 inconclusive
CC(=O)c1c(C)nn(CC(O)COc2ccc3c(c2)CCC3)c1C (stereo not given)	rRNA inh HTS -21.9 (no result: E-sel inducer) | AID977621 inactive
CCOc1ccccc1N1CCN(Cc2cn[nH]c2-c2ccc(F)cc2)CC1	rRNA inh HTS -19.3 | AID977621 inactive
CCOC(=O)c1csc(NC(=O)CC2CCCC2)n1	rRNA inh HTS -20.1 | AID977621 inactive
CCCOC(=O)C1=C(C)NC2=C(C(=O)CC(C)(C)C2)C1c1cccnc1 (stereo not given)	none (no result: rRNA inh HTS, EWS-Fli inh, E-sel inducer)
Cc1ccc(C(=O)NCc2ccccc2)c(F)c1F	rRNA inh HTS -18 | AID977621 inactive | AID977628 inactive
COc1cc2ccccc2cc1C(=O)NC1CCCCC1	rRNA inh HTS -27.9 (no result: E-sel inducer) | AID977621 inactive | AID977628 inactive
CSc1ccccc1NC(=O)CN(C)CC(=O)Nc1ccc(S(=O)(=O)N2CCCC2)cc1	none
Clc1ccccc1C1CC(c2ccccc2)=Nc2ccccc2N1 (stereo not given)	rRNA inh HTS -19.7 | AID977628 inconclusive
C[C@@H]1CCCCO[C@@H](CN(C)C)[C@@H](C)CN([C@H](C)CO)C(=O)c2cc(NC(=O)Nc3cccc4ccccc34)ccc2O1	none | AID977621 inactive | AID977628 inconclusive
CCCC(=O)Nc1cccc(C(=O)Nc2ccccc2OCC)c1	rRNA inh HTS -27.4 | AID977621 inactive | AID977628 inactive
N/C(=N\OC(=O)c1ccc2ccccc2c1)c1ccncc1	none (no result: E-sel inducer)
O=C(Nc1ccn(Cc2ccccc2)n1)c1ccc2c(c1)OCO2	none (no result: E-sel inducer)
O=C(C[n+]1ccc(Cc2ccccc2)cc1)Nc1ccc([N+](=O)[O-])cc1Cl	rRNA inh HTS -30.5 | AID977621 inactive | AID977628 inactive
CCn1nc(NS(=O)(=O)c2ccccc2[N+](=O)[O-])c2cc3cccc(C)c3nc21	none (no result: E-sel inducer)
O=C(COC(=O)c1ccccc1O)NCCC1=CCCCC1	rRNA inh HTS -22 (no result: E-sel inducer) | AID977621 inactive | AID977628 inconclusive
O=C(NCC[C@@H]1CC[C@@H](NC(=O)C2CCC2)[C@@H](CO)O1)c1cc(Cl)cc(Cl)c1	none
C[C@H]1CCCCO[C@@H](CN(C)C)[C@@H](C)CN([C@@H](C)CO)C(=O)c2cc(NC(=O)Nc3cccc4ccccc34)ccc2O1	none | AID977621 inactive | AID977628 inconclusive
CCC(C)c1ccccc1NC(=O)c1cccnc1 (stereo not given)	none (no result: E-sel inducer)
COc1ccc(-c2ccccc2)cc1NC(=O)c1ccncc1	rRNA inh HTS -31 (no result: LGR2 inh) | AID977621 inactive

Source: PubChem BioAssay
